Calls of active or inactive are those of the source. The rule behind the calls is not given here.
Columns and labels:
[1] = molecular target: T1, 14-alpha sterol demethylase (Neosartorya fumigata (Aspergillus fumigatus)) (UniProt Q96W81); test: Binding affinity to Aspergillus fumigatus AF293 sterol 14-alpha demethylase isoenzyme B expressed in Escherichia coli assessed as spectral dissociation constant
T1 sequence (whole entry): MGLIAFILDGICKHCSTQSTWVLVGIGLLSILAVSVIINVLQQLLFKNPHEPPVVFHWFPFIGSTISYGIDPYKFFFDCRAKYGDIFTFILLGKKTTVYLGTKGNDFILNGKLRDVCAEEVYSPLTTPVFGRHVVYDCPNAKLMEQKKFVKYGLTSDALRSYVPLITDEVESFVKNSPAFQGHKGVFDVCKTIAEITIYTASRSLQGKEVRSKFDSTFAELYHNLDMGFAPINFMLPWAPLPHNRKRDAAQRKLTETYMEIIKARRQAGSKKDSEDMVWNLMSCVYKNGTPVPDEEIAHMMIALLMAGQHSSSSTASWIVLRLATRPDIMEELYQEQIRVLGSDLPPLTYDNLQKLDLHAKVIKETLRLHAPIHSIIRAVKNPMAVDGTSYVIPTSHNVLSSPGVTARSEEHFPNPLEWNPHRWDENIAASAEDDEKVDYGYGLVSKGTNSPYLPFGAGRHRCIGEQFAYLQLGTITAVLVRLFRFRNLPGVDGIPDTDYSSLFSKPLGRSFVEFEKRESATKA
How it was run: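 His-tagged CYP51 (Af293 sequence, codon-optimised, E. coli-expressed), cholate-solubilised and Ni-NTA purified, at 1 μM in 0.1 M Tris-HCl pH 8.1 with 25% glycerol. Azole (0.05 mg/ml DMSO stock) titrated in split 4.5 mm cuvettes, with DMSO added to the reference. Difference spectra were read at 500–350 nm. Peak-to-trough change was plotted against concentration. Kd came from Morrison (tight binding), Michaelis-Menten or Hill fits.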

[2] = molecular target: T1, 14-alpha sterol demethylase (Neosartorya fumigata (Aspergillus fumigatus)); test: Binding affinity to Aspergillus fumigatus AF293 sterol 14-alpha demethylase isoenzyme B expressed in Escherichia coli assessed as generation of type I difference spectrum at 4.8 uM
[3] = molecular target: T1, 14-alpha sterol demethylase (Neosartorya fumigata (Aspergillus fumigatus)); test: Binding affinity to 1 uM recombinant Aspergillus fumigatus AF293 sterol 14-alpha demethylase isoenzyme B from Escherichia coli membrane suspension assessed as spectral dissociation constant

SMILES	Ks [1] [µM]	Activity [2]	Ks [3] [µM]
C=C(CC[C@@H](C)[C@H]1CC[C@@]2(C)C3=C(CC[C@]12C)[C@@]1(C)CC[C@H](C)C(C)(C)C1CC3)C(C)C (stereo not given in full)	22.6	Active	4.1
CC(C)=CCC[C@@H](C)[C@H]1CC[C@@]2(C)C3=C(CC[C@]12C)[C@@]1(C)CC[C@H](O)C(C)(C)[C@@H]1CC3	8.6	–	3.1

— ChEMBL document CHEMBL1671727, “Expression, purification, and characterization of Aspergillus fumigatus sterol 14-alpha demethylase (CYP51) isoenzymes A and B” (Antimicrob Agents Chemother, 2010)
